# Source: ChEMBL document CHEMBL5724801, “EUbOPEN Chemogenomics Library - Multiplex” (2024)
# Several values for one entry are separate records, joined by “and”; a condition that tells them apart may be missing. Equal entries are not always repeated.
# Test system: U2OS
# Test: Multiplex assay against U2OS
# Type: toxicity, cell-based
# Settings: human
# In short: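 Phenotypes for tubulin, mitochondrial mass and membrane permeability are expressed as per cents of healthy-nucleus cells. Cells were stained live at seeding with Hoechst33342, BioTracker Green Microtubule Cytoskeleton Dye, MitoTracker Red and Annexin V Alexa Fluor 680, then imaged after compound addition on a CQ1 microscope at 37°C and 5% CO2. Machine-learning gating in CellPathfinder separated Hoechst high-intensity objects from normal cells, divided normal cells by nuclear state (healthy, pyknosed, fragmented) and divided pyknosed cells into mitotic or apoptotic.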
# [1] = 12 h, 1 µM, compound concentration 1 uM
# [2] = 12 h, 10 µM, compound concentration 10 uM
# [3] = 24 h, 1 µM, compound concentration 1 uM
# [4] = 24 h, 10 µM, compound concentration 10 uM
# [5] = 48 h, 1 µM, compound concentration 1 uM
# [6] = 48 h, 10 µM, compound concentration 10 uM
smiles,measurement,setting,value
CN(C)c1ccnc2sc3c(=O)n(N4CCCCCC4)cnc3c12,Population Apoptotic (%),[1],81% and 87%
same,Population Fragmented Nuclei (%),[1],19% and 16%
same,Population Healthy Nuclei (%),[1],72% and 77%
same,Population Hoechst High Intensity Objects (%),[1],1%
same,Population Membrane Permeable-Phenotype (%),[1],4% and 6%
same,Population Mitochondria Different-Phenotype (%),[1],2%
same,Population Mitotic Cells (%),[1],18% and 12%
same,Population Normal (%),[1],98%
same,Population Pyknosed Nuclei (%),[1],7% and 6%
same,Population Tubulin-Different-Phenotype (%),[1],2%
same,Total Cell Count,[1],284 and 132
same,Population Apoptotic (%),[2],41% and 88%
same,Population Fragmented Nuclei (%),[2],30% and 18%
same,Population Healthy Nuclei (%),[2],56% and 71%
same,Population Hoechst High Intensity Objects (%),[2],4% and 5%
same,Population Membrane Permeable-Phenotype (%),[2],30% and 23%
same,Population Mitochondria Different-Phenotype (%),[2],14% and 27%
same,Population Normal (%),[2],95% and 94%
same,Population Pyknosed Nuclei (%),[2],12% and 9%
same,Population Tubulin-Different-Phenotype (%),[2],20% and 22%
same,Total Cell Count,[2],249 and 101
same,Population Apoptotic (%),[3],87% and 72%
same,Population Fragmented Nuclei (%),[3],16% and 15%
same,Population Healthy Nuclei (%),[3],72% and 76%
same,Population Hoechst High Intensity Objects (%),[3],2%
same,Population Membrane Permeable-Phenotype (%),[3],3% and 6%
same,Population Mitochondria Different-Phenotype (%),[3],3%
same,Population Mitotic Cells (%),[3],12% and 27%
same,Population Normal (%),[3],97%
same,Population Pyknosed Nuclei (%),[3],10% and 7%
same,Population Tubulin-Different-Phenotype (%),[3],1% and 4%
same,Total Cell Count,[3],326 and 150
same,Population Apoptotic (%),[4],68% and 100%
same,Population Fragmented Nuclei (%),[4],28% and 11%
same,Population Healthy Nuclei (%),[4],56% and 75%
same,Population Hoechst High Intensity Objects (%),[4],4% and 3%
same,Population Membrane Permeable-Phenotype (%),[4],22% and 23%
same,Population Mitochondria Different-Phenotype (%),[4],15% and 25%
same,Population Normal (%),[4],95% and 96%
same,Population Pyknosed Nuclei (%),[4],15% and 13%
same,Population Tubulin-Different-Phenotype (%),[4],14% and 24%
same,Total Cell Count,[4],260 and 108
same,Population Apoptotic (%),[5],90% and 92%
same,Population Fragmented Nuclei (%),[5],17% and 15%
same,Population Healthy Nuclei (%),[5],74% and 72%
same,Population Hoechst High Intensity Objects (%),[5],2%
same,Population Membrane Permeable-Phenotype (%),[5],4% and 5%
same,Population Mitochondria Different-Phenotype (%),[5],1% and 5%
same,Population Mitotic Cells (%),[5],9% and 7%
same,Population Normal (%),[5],97%
same,Population Pyknosed Nuclei (%),[5],8% and 11%
same,Population Tubulin-Different-Phenotype (%),[5],2%
same,Total Cell Count,[5],486 and 239
same,Population Apoptotic (%),[6],68% and 72%
same,Population Fragmented Nuclei (%),[6],28% and 15%
same,Population Healthy Nuclei (%),[6],57% and 61%
same,Population Hoechst High Intensity Objects (%),[6],4% and 9%
same,Population Membrane Permeable-Phenotype (%),[6],15% and 21%
same,Population Mitochondria Different-Phenotype (%),[6],11% and 19%
same,Population Mitotic Cells (%),[6],31% and 27%
same,Population Normal (%),[6],95% and 90%
same,Population Pyknosed Nuclei (%),[6],14% and 22%
same,Total Cell Count,[6],325 and 140
O=C(Nc1ccccc1Br)N[C@@H]1CCN(c2ccc(C(F)(F)F)cn2)C1 [SB-705498],Population Apoptotic (%),[1],38.89% and 33.33%
same,Population Fragmented Nuclei (%),[1],1.94% and 6.43%
same,Population Healthy Nuclei (%),[1],84.95% and 83.04%
same,Population Hoechst High Intensity Objects (%),[1],0%
same,Population Membrane Permeable-Phenotype (%),[1],1.14% and 2.82%
same,Population Mitochondria Different-Phenotype (%),[1],0% and 3.52%
same,Population Mitotic Cells (%),[1],61.11% and 66.67%
same,Population Normal (%),[1],100%
same,Population Pyknosed Nuclei (%),[1],13.11% and 10.53%
same,Population Tubulin-Different-Phenotype (%),[1],0.86% and 0%
same,Total Cell Count,[1],412 and 171
same,Population Apoptotic (%),[2],43.24% and 36.84%
same,Population Fragmented Nuclei (%),[2],0.5% and 3.7%
same,Population Healthy Nuclei (%),[2],90.35% and 82.22%
same,Population Hoechst High Intensity Objects (%),[2],0%
same,Population Membrane Permeable-Phenotype (%),[2],0.55% and 5.41%
same,Population Mitochondria Different-Phenotype (%),[2],0% and 21.62%
same,Population Mitotic Cells (%),[2],56.76% and 63.16%
same,Population Normal (%),[2],100%
same,Population Pyknosed Nuclei (%),[2],9.16% and 14.07%
same,Population Tubulin-Different-Phenotype (%),[2],1.64% and 3.6%
same,Total Cell Count,[2],404 and 135
same,Population Apoptotic (%),[3],45.28% and 27.59%
same,Population Fragmented Nuclei (%),[3],2.03% and 4.69%
same,Population Healthy Nuclei (%),[3],88.17% and 81.69%
same,Population Hoechst High Intensity Objects (%),[3],0.18% and 0%
same,Population Membrane Permeable-Phenotype (%),[3],0.21% and 2.87%
same,Population Mitochondria Different-Phenotype (%),[3],0% and 10.34%
same,Population Mitotic Cells (%),[3],54.72% and 72.41%
same,Population Normal (%),[3],99.82% and 100%
same,Population Pyknosed Nuclei (%),[3],9.8% and 13.62%
same,Population Tubulin-Different-Phenotype (%),[3],0.84% and 0%
same,Total Cell Count,[3],542 and 213
same,Population Apoptotic (%),[4],39.24% and 21.05%
same,Population Fragmented Nuclei (%),[4],0.86% and 1.8%
same,Population Healthy Nuclei (%),[4],85.49% and 86.83%
same,Population Hoechst High Intensity Objects (%),[4],0%
same,Population Membrane Permeable-Phenotype (%),[4],1.82% and 4.14%
same,Population Mitotic Cells (%),[4],60.76% and 78.95%
same,Population Normal (%),[4],100%
same,Population Pyknosed Nuclei (%),[4],13.64% and 11.38%
same,Population Tubulin-Different-Phenotype (%),[4],2.83% and 1.38%
same,Population Apoptotic (%),[5],41.75% and 51.28%
same,Population Fragmented Nuclei (%),[5],3.31% and 2.67%
same,Population Healthy Nuclei (%),[5],86.67% and 86.93%
same,Population Hoechst High Intensity Objects (%),[5],0%
same,Population Membrane Permeable-Phenotype (%),[5],0.9% and 2.76%
same,Population Mitochondria Different-Phenotype (%),[5],0% and 4.29%
same,Population Mitotic Cells (%),[5],58.25% and 48.72%
same,Population Normal (%),[5],100%
same,Population Pyknosed Nuclei (%),[5],10.02% and 10.4%
same,Population Tubulin-Different-Phenotype (%),[5],0.9% and 0.92%
same,Total Cell Count,[5],1028 and 375
same,Population Apoptotic (%),[6],52.22% and 32.26%
same,Population Fragmented Nuclei (%),[6],1.85% and 1.83%
same,Population Healthy Nuclei (%),[6],89.37% and 86.81%
same,Population Hoechst High Intensity Objects (%),[6],0.1% and 0%
same,Population Membrane Permeable-Phenotype (%),[6],1.09% and 4.64%
same,Population Mitochondria Different-Phenotype (%),[6],0.22% and 8.02%
same,Population Mitotic Cells (%),[6],47.78% and 67.74%
same,Population Normal (%),[6],99.9% and 100%
same,Population Pyknosed Nuclei (%),[6],8.78% and 11.36%
same,Population Tubulin-Different-Phenotype (%),[6],2.07% and 1.27%
N[C@@]1(C(=O)O)CO[C@H]2[C@H](C(=O)O)[C@H]21 [LY-379268],Population Apoptotic (%),[1],85% and 100%
same,Population Fragmented Nuclei (%),[1],20% and 17%
same,Population Healthy Nuclei (%),[1],76% and 79%
same,Population Hoechst High Intensity Objects (%),[1],0%
same,Population Membrane Permeable-Phenotype (%),[1],2% and 8%
same,Population Mitochondria Different-Phenotype (%),[1],1% and 2%
same,Population Mitotic Cells (%),[1],14% and 0%
same,Population Normal (%),[1],99%
same,Population Pyknosed Nuclei (%),[1],3% and 2%
same,Population Tubulin-Different-Phenotype (%),[1],1% and 3%
same,Total Cell Count,[1],211 and 108
same,Population Apoptotic (%),[2],63% and 80%
same,Population Fragmented Nuclei (%),[2],30% and 19%
same,Population Healthy Nuclei (%),[2],61% and 77%
same,Population Hoechst High Intensity Objects (%),[2],0% and 1%
same,Population Membrane Permeable-Phenotype (%),[2],8% and 4%
same,Population Mitochondria Different-Phenotype (%),[2],2% and 1%
same,Population Mitotic Cells (%),[2],36% and 20%
same,Population Normal (%),[2],99% and 98%
same,Population Pyknosed Nuclei (%),[2],7% and 3%
same,Population Tubulin-Different-Phenotype (%),[2],3% and 1%
same,Total Cell Count,[2],264 and 143
same,Population Apoptotic (%),[3],88% and 100%
same,Population Fragmented Nuclei (%),[3],20% and 11%
same,Population Healthy Nuclei (%),[3],71% and 79%
same,Population Hoechst High Intensity Objects (%),[3],1% and 0%
same,Population Mitochondria Different-Phenotype (%),[3],1% and 2%
same,Population Mitotic Cells (%),[3],11% and 0%
same,Population Normal (%),[3],98% and 100%
same,Population Pyknosed Nuclei (%),[3],7% and 9%
same,Population Tubulin-Different-Phenotype (%),[3],1% and 6%
same,Total Cell Count,[3],245 and 133
same,Population Apoptotic (%),[4],81% and 90%
same,Population Fragmented Nuclei (%),[4],25% and 16%
same,Population Healthy Nuclei (%),[4],66% and 77%
same,Population Hoechst High Intensity Objects (%),[4],1%
same,Population Membrane Permeable-Phenotype (%),[4],8% and 4%
same,Population Mitochondria Different-Phenotype (%),[4],1% and 4%
same,Population Mitotic Cells (%),[4],18% and 10%
same,Population Normal (%),[4],98%
same,Population Pyknosed Nuclei (%),[4],7% and 6%
same,Population Tubulin-Different-Phenotype (%),[4],2% and 4%
same,Total Cell Count,[4],284 and 165
same,Population Apoptotic (%),[5],92% and 100%
same,Population Fragmented Nuclei (%),[5],13% and 15%
same,Population Healthy Nuclei (%),[5],79% and 72%
same,Population Hoechst High Intensity Objects (%),[5],1% and 2%
same,Population Membrane Permeable-Phenotype (%),[5],3% and 11%
same,Population Mitochondria Different-Phenotype (%),[5],2% and 5%
same,Population Mitotic Cells (%),[5],7% and 0%
same,Population Normal (%),[5],98% and 97%
same,Population Pyknosed Nuclei (%),[5],7% and 12%
same,Population Tubulin-Different-Phenotype (%),[5],3% and 5%
same,Total Cell Count,[5],348 and 178
same,Population Apoptotic (%),[6],92% and 90%
same,Population Fragmented Nuclei (%),[6],24% and 11%
same,Population Healthy Nuclei (%),[6],68% and 83%
same,Population Hoechst High Intensity Objects (%),[6],2%
same,Population Membrane Permeable-Phenotype (%),[6],9% and 3%
same,Population Mitochondria Different-Phenotype (%),[6],2%
same,Population Mitotic Cells (%),[6],7% and 9%
same,Population Normal (%),[6],97%
same,Population Pyknosed Nuclei (%),[6],7% and 4%
same,Population Tubulin-Different-Phenotype (%),[6],3%
same,Total Cell Count,[6],383 and 228
